Assay [1] deals with HAT activity in HeLa nuclear extracts (histone H3 acetylation). Format: biochemical. The conditions noted are these: 50 µM compound. A digest of the protocol:
(§1)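 HeLa nuclear extract (2.5 µg/mL final protein) acetylates biotinylated histone H3 (aa 1–21) or H4 (aa 2–24) peptide immobilised via streptavidin. Reaction runs 15 min, read by anti-acetyl-lysine ELISA. H3 tested at 50 µM against H4. Triplicates, scaled to no-inhibitor and no-enzyme controls.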

Assay [2] addresses T1, Tip60 (Homo sapiens, UniProt Q92993). Nature of the assay: Radioisotope-labeled histone acetyltransferase assay, Tip60. Format: biochemical. The conditions noted are these: for Tip60 inhibition (in words): 200 µM compound; for selectivity for Tip60 in comparison with PCAF and p300: recombinant enzyme inhibition assays.
The target of assay [3] is human recombinant PCAF HAT domain (Homo sapiens, UniProt Q92831). Nature of the assay: Radioisotope-labeled histone acetyltransferase assay, PCAF. Format: biochemical. The conditions noted are these: 200 µM compound.
Sequence of human recombinant PCAF HAT domain (Q92831 493-658): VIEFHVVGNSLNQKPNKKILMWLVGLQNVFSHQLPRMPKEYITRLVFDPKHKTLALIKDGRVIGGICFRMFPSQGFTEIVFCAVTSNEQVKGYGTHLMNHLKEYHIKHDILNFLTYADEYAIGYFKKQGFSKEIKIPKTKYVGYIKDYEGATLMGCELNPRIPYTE
Assay [4] has as its system HEP G2 cells. The conditions noted are these: HEP G2 cells ref 12; cited from earlier work.
The subject of assay [5] is HAT activity in HeLa nuclear extracts (histone H4 acetylation). The assay is described as follows: ELISA acetyltransferase assay with HeLa nuclear extracts, histone H4 peptide. The format is biochemical. The conditions noted are these: for inhibition of cellular HAT activity (HeLa nuclear extracts): 200 µM compound, histone H4; for inhibition of HAT activity in HeLa nuclear extracts (in words): histone H4 acetylation. The procedure, abridged: as §1
On the technique in general: In an ELISA, binding on a coated surface is turned into a signal by an enzyme label.

Assay [6] deals with HAT activity of nuclear extracts of brain tissue samples. Format: biochemical, rats. The conditions noted are these: 30 µM inhibitor, histone H3 as acetyl acceptor. A digest of the protocol: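 Nuclear extracts come from tissue of different brain regions, at 40 µg/mL protein, standardised by protein content. Biotinylated histone H3 peptide (aa 1–21) is streptavidin-immobilised as acceptor. Buffer: 50 mM HEPES pH 7.4 with Triton X-100, EDTA, BSA and DTT. Inhibitor at 30 µM, 15 min reaction, anti-acetyl-lysine ELISA. Triplicates for each of two animals, blanks subtracted.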

The target of assay [7] is T2, human recombinant p300 HAT domain (Homo sapiens, UniProt Q09472).
T2 sequence (Q09472 1287-1663 limits assumed): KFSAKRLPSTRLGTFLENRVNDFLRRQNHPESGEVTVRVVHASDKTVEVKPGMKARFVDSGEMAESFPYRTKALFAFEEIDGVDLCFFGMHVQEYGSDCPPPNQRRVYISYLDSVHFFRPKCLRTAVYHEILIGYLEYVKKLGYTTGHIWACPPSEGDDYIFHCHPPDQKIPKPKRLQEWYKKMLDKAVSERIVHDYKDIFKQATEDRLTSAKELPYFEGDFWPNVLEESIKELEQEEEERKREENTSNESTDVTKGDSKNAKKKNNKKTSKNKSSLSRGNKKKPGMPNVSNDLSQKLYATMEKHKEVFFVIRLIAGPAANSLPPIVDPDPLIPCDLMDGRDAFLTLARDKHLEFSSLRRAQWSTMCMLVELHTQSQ
The assay is described as follows: Radioisotope-labeled histone acetyltransferase assay, p300. The format is biochemical. The conditions noted are these: 200 µM compound.

Assay [8] deals with T1, Tip60. Nature of the assay: Steady-state kinetic characterization of Tip60 inhibition. Format: biochemical.
For assay [9], the system named is p300. The conditions noted are these: read-out: IC50 p300; Souto et al. ref 11; cited from earlier work.
Assay [10] concerns p300. The conditions noted are these: read-out: IC50 p300; estimated by Kundu et al. ref 7; cited from earlier work.
Assay [11] has as its system PCAF. The conditions noted are these: read-out: IC50 PCAF; previous characterization with a different assay ref 12; cited from earlier work.
Assay [12] deals with PCAF. The conditions noted are these: read-out: IC50 PCAF; estimated by Kundu et al. ref 7; cited from earlier work.

By inhibition is commonly meant the relative decrease from the control value, in per cent. One may read the IC50 as the concentration that gives 50% inhibition.

Entries after “also recorded” stand apart in the source; their conditions may differ. Like-named read-outs stand apart in the source and are kept apart here.

T1 sequence (Q92993 whole entry, the tested form may be a part): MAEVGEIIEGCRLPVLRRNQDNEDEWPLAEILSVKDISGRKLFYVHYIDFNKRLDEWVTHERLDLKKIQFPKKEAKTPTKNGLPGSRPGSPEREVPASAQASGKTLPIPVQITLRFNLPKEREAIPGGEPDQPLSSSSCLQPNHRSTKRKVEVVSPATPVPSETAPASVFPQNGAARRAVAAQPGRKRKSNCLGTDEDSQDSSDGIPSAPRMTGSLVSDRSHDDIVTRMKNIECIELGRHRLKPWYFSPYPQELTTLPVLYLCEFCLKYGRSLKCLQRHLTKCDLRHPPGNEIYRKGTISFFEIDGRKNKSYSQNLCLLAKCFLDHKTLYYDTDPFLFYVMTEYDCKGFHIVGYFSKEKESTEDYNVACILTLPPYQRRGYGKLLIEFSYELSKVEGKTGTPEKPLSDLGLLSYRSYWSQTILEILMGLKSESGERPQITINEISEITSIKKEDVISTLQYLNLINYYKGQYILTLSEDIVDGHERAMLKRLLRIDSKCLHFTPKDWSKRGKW

Turning to `CCCCCOc1ccc(/C=C\c2cccc(O)c2C(=O)O)cc1` [compound 21], in assay [1], the “inhibitory potency on histone H3 acetylation compared to histone H4 acetylation” value was “opposite”. Also, in assay [2], the “Tip60 inhibition (in words)” value is on record as “also inhibited the Tip60 HAT activity”; the “selectivity for Tip60 in comparison with PCAF and p300” value (“selectivity for Tip60 in comparison” for short) is given as “selective for Tip60”. In addition, in assay [3], the “effect on PCAF activity (in words)” value is “enhance the PCAF activity significantly”. Moreover, the “inhibition of histone acetylation in HEP G2 cells compared to 16 (AA)” value in [4] is reported as “more potent inhibitor of histone acetylation than 16 (AA)”. Further, in assay [5], the “inhibition of cellular HAT activity (HeLa nuclear extracts)” value (from here on “inhibition of cellular HAT activity”) is listed as above 50% and the “inhibition of HAT activity in HeLa nuclear extracts (in words)” value (from here on “inhibition of HAT activity … (in words)”) is reported as “high inhibitory activity”.

With `CCCCCCCCCCc1cc(O)cc(O)c1C(=O)O` [compound 19], in [2], the “Tip60 inhibition (in words)” value is recorded as “also inhibited the Tip60 HAT activity”; the “selectivity for Tip60 in comparison” value is on record as “selective for Tip60”. Further, the “inhibition of cellular HAT activity” value in assay [5] is on record as above 50%.

As to `CCCCCCCOc1ccc(CCc2cccc(O)c2C(=O)O)cc1C(C)=O` [6f], the “Tip60 inhibition (in words)” value in assay [2] is reported as “also inhibited the Tip60 HAT activity”. Moreover, the “inhibition of cellular HAT activity” value in assay [5] is above 50%.

As for `CCCCCCCCCCc1cccc(O)c1C(=O)O` [compound 17], in assay [1], the “inhibitory potency on histone H3 acetylation compared to histone H4 acetylation” value was “almost equal potency for both histones”. The “Tip60 inhibition (in words)” value in assay [2] was “also inhibited the Tip60 HAT activity”. Besides, the “inhibition of cellular HAT activity” value in [5] is on record as above 50%.

For `CCCCCOc1ccc(CCc2cccc(O)c2C(=O)O)cc1C(C)O` (stereo not shown) [6d], in assay [2], the “Tip60 inhibition (in words)” value was “very weakly inhibit”. Besides, in assay [5], the “potency on HeLa nuclear extracts compared to recombinant Tip60” value was “more potent on HeLa nuclear extracts than for the recombinant Tip60”.

Turning to `CCCCCCCCCCCCCCCc1cc(O)cc(O)c1C(=O)O` [compound 18], in assay [2], the “Tip60 inhibition (in words)” value is listed as “also inhibited the Tip60 HAT activity”; the “selectivity for Tip60 in comparison” value was “selective for Tip60”. In addition, the “inhibition of cellular HAT activity” value in [5] was above 50%.

Consider `CC(C)CCCC(C)CCOc1ccc(CCc2cccc(O)c2C(=O)O)cc1` (stereo not shown) [6a], for which the “Tip60 inhibition (in words)” value in assay [2] is “also inhibited the Tip60 HAT activity”. The “inhibition of cellular HAT activity” value in assay [5] was above 50%.

Take `CCCCCCCCCCCCCCCc1ccccc1C(=O)O` [compound 12]: the “Tip60 inhibition (in words)” value in assay [2] is reported as “also inhibited the Tip60 HAT activity”. Also, the “inhibition of cellular HAT activity” value in [5] was above 50%.

`CCCCCCCc1ccc(CCc2cccc(O)c2C(=O)O)cc1` [compound 20]: the “inhibition of HAT activity of nuclear extracts of different brain regions” value in assay [6] is “equal potency to AA”. Besides, the “Tip60 inhibition (in words)” value in assay [2] is recorded as “also inhibited the Tip60 HAT activity”. In addition, the inhibition at 200 µM in [2] (read-out: inhibition of Tip60 activity, 200 µM compound, 100 nM Tip60, 10 µM Ac-CoA, 100 µM H4-20) was above 76%. Moreover, in [3], the “effect on PCAF activity (in words)” value was “no inhibitory impact; also recorded: no observable inhibitory effect”. Further, the “effect on p300 activity (in words)” value in assay [7] is recorded as “no inhibitory impact; also recorded: no observable inhibitory effect”. In assay [8], the “inhibition pattern with respect to Ac-CoA” value is listed as “essentially competitive with respect to Ac-CoA”. Also, the “inhibition of cellular HAT activity” value in assay [5] is above 50%.

With `CCCCCc1cccc(O)c1C(=O)O` [6h], the “Tip60 inhibition (in words)” value in [2] is recorded as “very poor inhibitors”. Also, the “inhibition of HAT activity … (in words)” value in [5] is listed as “strongly reduced HAT inhibitory potency; also recorded: poor inhibition”.

`CCCCCCCCCCCCCCOc1ccc(CCc2cccc(O)c2C(=O)O)cc1` [compound 25]: the “inhibitory potency on histone H3 acetylation compared to histone H4 acetylation” value in assay [1] is recorded as “opposite”. Besides, in assay [2], the “Tip60 inhibition (in words)” value is given as “only modest inhibitory activity; also recorded: also inhibited the Tip60 HAT activity”. In assay [5], the “inhibition of cellular HAT activity” value is given as above 50%.

Take `CCCCCCCc1ccc(CCc2cc(O)cc(O)c2C(=O)O)cc1` [compound 15]: in assay [5], the “potency on HeLa nuclear extracts compared to recombinant Tip60” value is recorded as “more potent on HeLa nuclear extracts than for the recombinant Tip60”.

`COCCOc1ccc(CCc2cccc(O)c2C(=O)O)cc1` [6b]: the “Tip60 inhibition (in words)” value in [2] is listed as “very weakly inhibit; also recorded: very poor inhibitors”. For the same compound, in assay [5], the “inhibition of HAT activity … (in words)” value is given as “strongly reduced HAT inhibitory potency; also recorded: poor inhibition”.

Consider `CCCCCOc1ccc(CCc2cccc(O)c2C(=O)O)cc1` [compound 24], for which the “inhibitory potency on histone H3 acetylation compared to histone H4 acetylation” value in assay [1] is “opposite”. In addition, the “Tip60 inhibition (in words)” value in assay [2] is on record as “also inhibited the Tip60 HAT activity”. Moreover, in [3], the “effect on PCAF activity (in words)” value was “enhance the PCAF activity significantly”. Further, the “inhibition of cellular HAT activity” value in assay [5] is on record as above 50%.

As to `CCCCCCCCCCCCCC#Cc1ccccc1C(=O)OC` [compound 11], the “Tip60 inhibition (in words)” value in [2] was “also inhibited the Tip60 HAT activity”. Besides, the “inhibition of cellular HAT activity” value in assay [5] was above 50%.

For `CCCCCCCCCCCCCCCc1cccc(O)c1C(=O)O` [16 (AA), 6-pentadecylsalicylic acid, reference compound], the concentration for half-maximal inhibition (IC50) is 50 to 100 µM in [9], 8.5 µM in [10], around 1000 µM in assay [11] and 5 µM in assay [12]. Also, in [1], the “inhibitory potency on histone H3 acetylation compared to histone H4 acetylation” value is given as “almost equal potency for both histones”. Also, in assay [2], the “Tip60 inhibition (in words)” value was “almost completely; also recorded: also inhibited the Tip60 HAT activity”. For the same compound, the inhibition at 200 µM in assay [2] (read-out: inhibition of Tip60 activity) is above 76%. For the same compound, the “inhibition of cellular HAT activity” value in assay [5] is above 50%.

On to `CCCCCOc1ccc(CCc2cccc(O)c2C(=O)O)cc1C(C)=O` [6c], for which the “Tip60 inhibition (in words)” value in assay [2] was “also inhibited the Tip60 HAT activity”. Also, the “inhibition of cellular HAT activity” value in assay [5] is above 50%.

The values are drawn from article PMC3399519 (European Journal of Medicinal Chemistry, 2011).
